Measurements as given in ChEMBL document CHEMBL1136923, “Highly potent, orally available anti-inflammatory broad-spectrum chemokine inhibitors” (J Med Chem, 2009).
Blank lines part the entries; values can stand above or below the compound they belong to.

Columns and labels:
Mus musculus [1] = test: Antiinflammatory activity in mouse assessed as inhibition of LPS-induced TNFalpha upregulation at 450 pg, po measured 2 hrs after LPS challenge; format: functional
Method in brief: (§1)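 Murine sublethal endotoxemia: LPS given intraperitoneally, with serum TNF-α measured 2 h after the LPS injection as the end point. Compound was given subcutaneously or orally. Vehicle was 0.6% DMSO and 1% carboxymethylcellulose (final concentrations) in sterile water. Effect is reported as % relative to control.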

[2] = molecular target: C-C chemokine receptor type 2 (Homo sapiens) (UniProt P41597); test: Antagonist activity at CCR2 in human THP1 cells assessed as inhibition of CCL2-induced chemotaxis at 10 nM after 2 hrs by microtiter format trans-well migration assay; format: functional, cell-based; conditions: THP-1
Method in brief: (§2)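 Microtiter trans-well migration assay in Gey's balanced salt solution with 1 mg/mL endotoxin-free BSA, no fetal calf serum. Migration ran 2 h at 37 °C. Compounds dissolved in DMSO and added to both top and bottom compartments, final DMSO 1%.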

Mus musculus [3] = test: Antiinflammatory activity in mouse assessed as inhibition of LPS-induced TNFalpha upregulation at 0.61 ug, po measured 2 hrs after LPS challenge; format: functional; method in brief: as §1
Mus musculus [4] = test: Antiinflammatory activity in mouse assessed as inhibition of LPS-induced TNFalpha upregulation at 0.0023 ug, po measured 2 hrs after LPS challenge; format: functional; method in brief: as §1
Mus musculus [5] = test: Antiinflammatory activity in mouse assessed as inhibition of LPS-induced TNFalpha upregulation at 0.057 ug, po measured 2 hrs after LPS challenge; format: functional; method in brief: as §1
Mus musculus [6] = test: Antiinflammatory activity in mouse assessed as inhibition of LPS-induced TNFalpha upregulation at 0.013 mg, sc measured 2 hrs after LPS challenge; format: functional; method in brief: as §1
[7] = AUC (0 to t) in Sprague-Dawley rat at 1 mg/kg, iv administered as single dose; format: ADME, organism-based, Plasma; design: dose 1 mg/kg, route intravenous; conditions: Sprague-Dawley, plasma
Method in brief: (§3)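 Male Sprague-Dawley rats, three per compound per route, single dose. IV vehicle 5% DMSO in 0.9% saline; oral gavage vehicle 1% carboxymethylcellulose in 0.9% saline; fed ad libitum. Plasma taken 5–480 min post-dose, extracted with 0.1% formic acid in acetonitrile, quantified by LC/MS/MS (positive mode). AUC(0–t) by linear/log trapezoidal rule; IV curve back-extrapolated assuming initial volume 0.26 L/kg.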

Mus musculus [8] = test: Antiinflammatory activity in mouse assessed as inhibition of LPS-induced TNFalpha upregulation at 0.016 ug, po measured 2 hrs after LPS challenge; format: functional; method in brief: as §1
Mus musculus [9] = test: Antiinflammatory activity in po dosed mouse assessed as inhibition of LPS-induced TNFalpha upregulation measured 2 hrs after LPS challenge; format: functional
[10] = Clearance in Sprague-Dawley rat at 1 mg/kg, iv administered as single dose; format: ADME, organism-based; design: dose 1 mg/kg, route intravenous; conditions: in vivo
Method in brief: (§4)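 Male Sprague-Dawley rats, three per compound, receive a single intravenous dose in 5% DMSO in 0.9% saline. Food and water are given ad libitum. Plasma is taken at 5, 15, 30, 60, 120, 180, 240 and 480 min. Drug is measured by LC/MS/MS after extraction with 0.1% formic acid in acetonitrile. The curve is back-extrapolated to time zero assuming an initial volume of 0.26 L/kg.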

[11] = Half life in Sprague-Dawley rat at 3 mg/kg, po administered as single dose; format: ADME, organism-based; design: dose 3 mg/kg, route oral; conditions: in vivo
Method in brief: (§5)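 Male Sprague-Dawley rats, three per compound, receive a single oral dose by gavage in 1% carboxymethylcellulose in 0.9% saline, with food and water ad libitum. Plasma is sampled from 5 to 480 min and drug is quantified by positive-mode LC/MS/MS after acetonitrile/formic acid extraction. The lower limit of quantitation is about 2 ng/mL. Exposure is AUC(0→t) by the linear/log trapezoidal rule, and F is oral fractional bioavailability.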

Mus musculus [12] = test: Antiinflammatory activity in mouse assessed as inhibition of LPS-induced TNFalpha upregulation at […], sc measured 2 hrs after LPS challenge; format: functional; method in brief: as §1
[13] = molecular target: C-C chemokine receptor type 2 (Homo sapiens) (UniProt P41597); test: Antagonist activity at CCR2 in human THP1 cells assessed as inhibition of CCL2-induced chemotaxis at 0.01 nM after 2 hrs by microtiter format trans-well migration assay; format: functional, cell-based; conditions: THP-1; method in brief: as §2
Mus musculus [14] = test: Antiinflammatory activity in mouse assessed as inhibition of LPS-induced TNFalpha upregulation at 0.0055 ug, sc measured 2 hrs after LPS challenge; format: functional; method in brief: as §1
Mus musculus [15] = test: Antiinflammatory activity in sc dosed mouse assessed as inhibition of LPS-induced TNFalpha upregulation measured 2 hrs after LPS challenge relative to control; format: functional
Method in brief: (§6)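 Murine sublethal LPS endotoxemia screen. LPS is injected intraperitoneally and serum TNF-α is measured 2 h later as the end point. Compound is given subcutaneously or orally in a vehicle of 0.6% DMSO plus 1% carboxymethylcellulose (final concentrations) in sterile water. Values are % relative to control.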

Mus musculus [16] = test: Antiinflammatory activity in sc dosed mouse assessed as inhibition of LPS-induced TNFalpha upregulation measured 2 hrs after LPS challenge; format: functional
[17] = Volume of distribution at steady state in Sprague-Dawley rat at 1 mg/kg, iv administered as single dose; format: ADME, organism-based; design: dose 1 mg/kg, route intravenous; conditions: in vivo, read-out: Vdss; method in brief: as §4
Mus musculus [18] = test: Antiinflammatory activity in mouse assessed as inhibition of LPS-induced TNFalpha upregulation at 0.00013 mg, sc measured 2 hrs after LPS challenge; format: functional
Method in brief: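 Murine sublethal endotoxemia: LPS given intraperitoneally, serum TNF-α measured 2 h after LPS injection. Compound vehicle 0.6% DMSO plus 1% carboxymethylcellulose (final concentrations) in sterile water.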

[19] = molecular target: C-C chemokine receptor type 2 (Homo sapiens) (UniProt P41597); test: Antagonist activity at CCR2 in human THP1 cells assessed as inhibition of CCL2-induced chemotaxis at 1 nM after 2 hrs by microtiter format trans-well migration assay; format: functional, cell-based; conditions: THP-1; method in brief: as §2
[20] = AUC (0 to t) in Sprague-Dawley rat at 3 mg/kg, po administered as single dose; format: ADME, organism-based; design: dose 3 mg/kg, route oral; conditions: plasma; method in brief: as §3
[21] = Half life in Sprague-Dawley rat at 1 mg/kg, iv administered as single dose; format: ADME, organism-based; design: dose 1 mg/kg, route intravenous; conditions: in vivo; method in brief: as §4
[22] = molecular target: C-C chemokine receptor type 2 (Homo sapiens) (UniProt P41597); test: Antagonist activity at CCR2 in human THP1 cells assessed as inhibition of CCL2-induced chemotaxis at 100 nM after 2 hrs by microtiter format trans-well migration assay; format: functional, cell-based; conditions: THP-1; method in brief: as §2
Mus musculus [23] = test: Antiinflammatory activity in mouse assessed as inhibition of LPS-induced TNFalpha upregulation at 0.016 mg, po measured 2 hrs after LPS challenge; format: functional; method in brief: as §1
Mus musculus [24] = test: Antiinflammatory activity in mouse assessed as inhibition of LPS-induced TNFalpha upregulation at 0.0013 mg, sc measured 2 hrs after LPS challenge; format: functional; method in brief: as §1
[25] = Cmax in Sprague-Dawley rat at 3 mg/kg, po administered as single dose; format: ADME, organism-based; design: dose 3 mg/kg, route oral; conditions: in vivo; method in brief: as §5
[26] = Fractional bioavailability in Sprague-Dawley rat at 3 mg/kg, po administered as single dose; format: ADME, organism-based; conditions: in vivo; method in brief: as §5
Mus musculus [27] = test: Antiinflammatory activity in mouse assessed as inhibition of LPS-induced TNFalpha upregulation at 0.013 ug, sc measured 2 hrs after LPS challenge; format: functional; method in brief: as §1
[28] = molecular target: C-C chemokine receptor type 2 (Homo sapiens) (UniProt P41597); test: Antagonist activity at CCR2 in human THP1 cells assessed as inhibition of CCL2-induced chemotaxis at 0.1 nM after 2 hrs by microtiter format trans-well migration assay; format: functional, cell-based; conditions: THP-1; method in brief: as §2
[29] = molecular target: C-C chemokine receptor type 2 (Homo sapiens) (UniProt P41597); test: Antagonist activity at CCR2 in human THP1 cells assessed as inhibition of CCL2-induced chemotaxis at 1000 nM after 2 hrs by microtiter format trans-well migration assay; format: functional, cell-based; conditions: THP-1; method in brief: as §2
Mus musculus [30] = test: Antiinflammatory activity in po dosed mouse assessed as inhibition of LPS-induced TNFalpha upregulation measured 2 hrs after LPS challenge relative to control; format: functional; method in brief: as §6
[31] = molecular target: C-C chemokine receptor type 2 (Homo sapiens) (UniProt P41597); test: Antagonist activity at CCR2 in human THP1 cells assessed as inhibition of CCL2-induced chemotaxis after 2 hrs by microtiter format trans-well migration assay; format: functional, cell-based; conditions: THP-1; method in brief: as §2
Mus musculus [32] = test: Antiinflammatory activity in mouse assessed as inhibition of LPS-induced TNFalpha upregulation at 0.3 ug, sc measured 2 hrs after LPS challenge; format: functional; method in brief: as §1
Mus musculus [33] = test: Antiinflammatory activity in mouse assessed as inhibition of LPS-induced TNFalpha upregulation at 0.003 ug, sc measured 2 hrs after LPS challenge; format: functional; method in brief: as §1
Mus musculus [34] = test: Antiinflammatory activity in mouse assessed as inhibition of LPS-induced TNFalpha upregulation at 0.003 mg, sc measured 2 hrs after LPS challenge; format: functional; method in brief: as §1
Mus musculus [35] = test: Antiinflammatory activity in mouse assessed as inhibition of LPS-induced TNFalpha upregulation at 0.03 ug, sc measured 2 hrs after LPS challenge; format: functional; method in brief: as §1
Mus musculus [36] = test: Antiinflammatory activity in mouse assessed as inhibition of LPS-induced TNFalpha upregulation at 0.12 mg, sc measured 2 hrs after LPS challenge; format: functional
Method in brief: (§7)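 Sublethal murine endotoxemia with LPS given intraperitoneally. Compound was given subcutaneously in vehicle of 0.6% DMSO and 1% carboxymethylcellulose (final concentrations) in sterile water. Serum TNF-α was measured 2 h after LPS injection. Values are expressed as % relative to control.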

Mus musculus [37] = test: Antiinflammatory activity in mouse assessed as inhibition of LPS-induced TNFalpha upregulation at 0.015 mg, sc measured 2 hrs after LPS challenge; format: functional; method in brief: as §7
Mus musculus [38] = test: Antiinflammatory activity in mouse assessed as inhibition of LPS-induced TNFalpha upregulation at 300 pg, sc measured 2 hrs after LPS challenge; format: functional; method in brief: as §7
Mus musculus [39] = test: Antiinflammatory activity in mouse assessed as inhibition of LPS-induced TNFalpha upregulation at 0.03 mg, sc measured 2 hrs after LPS challenge; format: functional; method in brief: as §7
Mus musculus [40] = test: Antiinflammatory activity in mouse assessed as inhibition of LPS-induced TNFalpha upregulation at 0.06 mg, sc measured 2 hrs after LPS challenge; format: functional; method in brief: as §7

Chain of C-C chemokine receptor type 2 (Homo sapiens) (P41597 whole entry, looked up): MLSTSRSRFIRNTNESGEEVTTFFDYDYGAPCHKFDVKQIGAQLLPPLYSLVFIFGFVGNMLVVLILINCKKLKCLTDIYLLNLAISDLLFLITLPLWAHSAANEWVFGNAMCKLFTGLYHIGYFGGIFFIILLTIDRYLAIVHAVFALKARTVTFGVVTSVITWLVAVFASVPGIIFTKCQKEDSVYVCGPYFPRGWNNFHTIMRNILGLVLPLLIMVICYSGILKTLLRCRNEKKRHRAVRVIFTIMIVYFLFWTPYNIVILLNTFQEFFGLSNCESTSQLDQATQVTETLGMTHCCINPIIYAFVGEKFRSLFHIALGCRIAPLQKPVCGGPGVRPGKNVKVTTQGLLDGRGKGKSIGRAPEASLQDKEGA

inhibition [2]: 102% | AUC(0-t) [7]: 3860 ng·h/mL | clearance [10]: 6.8 mL/min/kg | half-life [11]: 2.8 h | inhibition [13]: 33% | Vd [17]: 0.7 L/kg | inhibition [19]: 101% | AUC(0-t) [20]: 8220 ng·h/mL | half-life [21]: 2.02 h | inhibition [22]: 101% | Cmax [25]: 989 ng/mL | bioavailability [26]: 71% | inhibition [28]: 80% | inhibition [29]: 102% | ED50 [31]: 0.04 nM
SMILES: CC(C)(C)C(=O)N[C@H]1CCCCNC1=O
inhibition (INH) (Mus musculus [1]): 43% | inhibition (INH) (Mus musculus [3]): 80% | inhibition (INH) (Mus musculus [4]): 41% | inhibition (INH) (Mus musculus [5]): 76% | inhibition (INH) (Mus musculus [6]): 91% | inhibition (INH) (Mus musculus [8]): 70% | ED50 (Mus musculus [9]): 0.1 µg/kg | inhibition (INH) (Mus musculus [12]): 44% | inhibition (INH) (Mus musculus [14]): 73% | inhibition (INH) (Mus musculus [15]): 90% | ED50 (Mus musculus [16]): 0.1 µg/kg | inhibition (INH) (Mus musculus [18]): 81% | inhibition (INH) (Mus musculus [23]): 83% | inhibition (INH) (Mus musculus [24]): 94% | inhibition (INH) (Mus musculus [27]): 80% | inhibition (INH) (Mus musculus [30]): 80%

SMILES: C[C@@H]1C[C@H]2[C@@H]3CCC4=CC(=O)C=C[C@]4(C)[C@@]3(F)[C@@H](O)C[C@]2(C)[C@@]1(O)C(=O)CO [DEXAMETHASONE]
inhibition (INH) (Mus musculus [32]): 69% | inhibition (INH) (Mus musculus [33]): 31% | inhibition (INH) (Mus musculus [34]): 75% | inhibition (INH) (Mus musculus [15]): 90% | ED50 (Mus musculus [16]): 3 µg/kg | inhibition (INH) (Mus musculus [35]): 33% | inhibition (INH) (Mus musculus [36]): 88% | inhibition (INH) (Mus musculus [37]): 84% | inhibition (INH) (Mus musculus [38]): 24% | inhibition (INH) (Mus musculus [39]): 90% | inhibition (INH) (Mus musculus [40]): 87%
